Experimental findings from ChEMBL document CHEMBL1136881, “2-(substituted phenyl)amino analogs of 1-methoxyspirobrassinol methyl ether: synthesis and anticancer activity” (Bioorg Med Chem, 2009) are described below.

The structures appear in SMILES notation. Active and inactive are the calls of the source. The rule behind the calls is not given here.

Assay [1] deals with Jurkat. The assay can be described thus: Cytotoxicity against human Jurkat cells after 72 hrs by MTT assay. Type of assay: functional, cell-based. In short, it runs like this: (§1)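 MTT microculture assay. Cells were seeded per well at 3 × 10³ (A-549, MCF-7, MDA-MB-231; DMEM), 5 × 10³ (HeLa; RPMI 1640) or 1 × 10⁴ (Jurkat, CEM; RPMI 1640), all with 10% FCS. Final concentrations were 10⁻⁴–10⁻⁶ mol·L⁻¹ (4 levels), for 72 h. MTT was then added for 4 h and SDS for 12 h, and A540 read. IC50 was taken against blank-corrected untreated control.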

For assay [2], the system named is MCF7. As to the kind of experiment: Cytotoxicity against human MCF7 cells after 72 hrs by MTT assay. It is filed as functional, cell-based. The conditions noted are these: MCF7, 72 h. The procedure, abridged: as §1
Assay [3] concerns MDA-MB-231. The assay can be described thus: Cytotoxicity against human MDA-MB-231 cells after 72 hrs by MTT assay. Type of assay: functional, cell-based. The note with it: MDA-MB-231, 72 h. In short, it runs like this: as §1
The test system of assay [4] is HeLa. The assay can be described thus: Cytotoxicity against human HeLa cells after 72 hrs by MTT assay. Type of assay: functional, cell-based.
In assay [5] the test system is CCRF-CEM. As to the kind of experiment: Cytotoxicity against human CCRF-CEM cells after 72 hrs by MTT assay. It is filed as functional, cell-based. The procedure, abridged:
as §1

Assay [6] concerns A549. The assay can be described thus: Cytotoxicity against human A549 cells after 72 hrs by MTT assay. It is filed as functional, cell-based. The note with it: A549, 72 h.
In assay [7] the test system is Bacillus subtilis. The assay can be described thus: Antibacterial activity against Bacillus subtilis CCM 4062 at 20 ug/2.5 ul/6 mm disk after 24 hrs by disk diffusion assay. It is filed as functional, organism-based. In short, it runs like this: (§2)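 Inoculum was prepared from an overnight blood-agar culture and adjusted in saline to 1.5 × 10⁸ CFU/ml (0.5 McFarland). It was swabbed evenly onto Mueller–Hinton or Sabouraud agar, and paper disks were applied. Plates were incubated 24 h at 37 °C. The read-out was inhibition-zone diameter around the disk, run alongside clinical antimicrobial reference agents.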

Assay [8] relates to Streptococcus pyogenes. The assay can be described thus: Antibacterial activity against Streptococcus pyogenes CCM 4425 at 20 ug/2.5 ul/6 mm disk after 24 hrs by disk diffusion assay. Type of assay: functional. The procedure, abridged: as §2

With `CON1c2ccccc2[C@@]2(CN=C(SC)S2)[C@@H]1Oc1ccccc1` (relative stereo), the IC50 in assay [1], in assay [2], in assay [3], in assay [4], in assay [5] and in assay [6] was 100 µM throughout.

As for `CON1c2ccccc2[C@@]2(CN=C(SC)S2)[C@H]1Nc1ccccc1` (relative stereo), the IC50 was found to be 100 µM in assay [1]; 100 µM in assay [2]; 100 µM in assay [3]; 31.9 µM in assay [4]; 100 µM in assay [5]; 100 µM in assay [6].

Take `CON1c2ccccc2[C@@]2(CN=C(SC)S2)[C@H]1Nc1ccc(C)cc1` (relative stereo): the IC50 stood at 33.3 µM in assay [1]; 100 µM in assay [2]; 100 µM in assay [3]; 36.8 µM in assay [4]; 100 µM in assay [5]; 100 µM in assay [6].

Take `CN[C@@H]1N(OC)c2ccccc2[C@@]12CN=C(SC)S2` (relative stereo): the IC50 worked out at 100 µM in assay [1]; 100 µM in assay [2]; 100 µM in assay [3]; 33.6 µM in assay [4]; 100 µM in assay [5]; 100 µM in assay [6].

Take `CON1c2ccccc2[C@@]2(CN=C(SC)S2)[C@H]1Oc1ccccc1` (relative stereo): the IC50 in assay [1], in assay [2], in assay [3], in assay [4], in assay [5] and in assay [6] was 100 µM each time.

For `CON1c2ccccc2[C@@]2(CN=C(SC)S2)[C@@H]1Nc1ccccc1Cl` (relative stereo), the IC50 in assay [1] amounted to 29.4 µM; in assay [2] it was 100 µM; in assay [3], 100 µM; in assay [4] it was 76.8 µM; in assay [5] it was 36 µM; in assay [6], 100 µM.

Consider `CO[C@H]1N(OC)c2ccccc2[C@@]12CN=C(SC)S2` (relative stereo), for which the IC50 in assay [1] stood at 30.2 µM; in assay [2] it was 100 µM; in assay [3] it was 100 µM; in assay [4] it was 48.9 µM; in assay [5], 100 µM; in assay [6] it was 100 µM.

In the case of `CO[C@@H]1N(OC)c2ccccc2[C@@]12CN=C(SC)S2` (relative stereo), the IC50 in assay [1] was found to be 57.4 µM; in assay [2] it was 100 µM; in assay [3], 100 µM; in assay [4], 53.2 µM; in assay [5], 100 µM; in assay [6], 100 µM.

Regarding `CON1c2ccccc2[C@@]2(CN=C(SC)S2)[C@@H]1Nc1ccc(Cl)c(Cl)c1` (relative stereo), the IC50 in assay [1] came to 10 µM; in assay [2] it was 100 µM; in assay [3] it was 35.5 µM; in assay [4] it was 15.4 µM; in assay [5], 100 µM; in assay [6] it was 24.7 µM.

On to `CON1c2ccccc2[C@@]2(CN=C(SC)S2)[C@@H]1Nc1ccc(C(F)(F)F)cc1` (relative stereo), for which the IC50 in assay [1] amounted to 41.8 µM; in assay [2], 100 µM; in assay [3], 88 µM; in assay [4], 81.9 µM; in assay [5], 74.3 µM; in assay [6], 1 µM. In assay [7], the result was Active.

Consider `CON1c2ccccc2[C@@]2(CN=C(SC)S2)[C@@H]1Nc1ccc(Cl)cc1` (relative stereo), for which the IC50 was 30.7 µM in assay [1]; 100 µM in assay [2]; 100 µM in assay [3]; 44.8 µM in assay [4]; 37.4 µM in assay [5]; 85.9 µM in assay [6].

As to `COc1ccc(N[C@H]2N(OC)c3ccccc3[C@@]23CN=C(SC)S3)cc1` (relative stereo), the IC50 in assay [1] was 69.4 µM; in assay [2], 100 µM; in assay [3] it was 64 µM; in assay [4] it was 100 µM; in assay [5], 15.5 µM; in assay [6], 100 µM.

Turning to `CON1c2ccccc2[C@@]2(CN=C(SC)S2)[C@H]1Nc1ccccc1Cl` (relative stereo), the IC50 in assay [1] stood at 43 µM; in assay [2], 100 µM; in assay [3] it was 100 µM; in assay [4] it was 100 µM; in assay [5], 75.8 µM; in assay [6], 82 µM.

With `CON1c2ccccc2[C@@]2(CN=C(SC)S2)[C@H]1Nc1ccc([N+](=O)[O-])cc1` (relative stereo), the IC50 in assay [1] is 100 µM; in assay [2] it was 88 µM; in assay [3] it was 100 µM; in assay [4], 100 µM; in assay [5], 54.5 µM; in assay [6] it was 30.2 µM.

Turning to `CON1c2ccccc2[C@@]2(CN=C(SC)S2)[C@@H]1Nc1ccc([N+](=O)[O-])cc1` (relative stereo), the IC50 in assay [1] turned out to be 10 µM; in assay [2], 100 µM; in assay [3], 100 µM; in assay [4] it was 50 µM; in assay [5], 100 µM; in assay [6], 100 µM.

As to `CON1c2ccccc2[C@@]2(CN=C(SC)S2)[C@H]1Nc1ccc(Cl)c(Cl)c1` (relative stereo), the IC50 in assay [1] is 21 µM; in assay [2], 22.6 µM; in assay [3], 20.7 µM; in assay [4] it was 21.8 µM; in assay [5] it was 22.6 µM; in assay [6] it was 21.1 µM. For the same molecule, the result in assay [7] was Active.

In the case of `CON1c2ccccc2[C@@]2(CN=C(SC)S2)[C@@H]1Nc1ccccc1` (relative stereo), the IC50 is 17.8 µM in assay [1]; 100 µM in assay [2]; 62 µM in assay [3]; 25.8 µM in assay [4]; 31.8 µM in assay [5]; 100 µM in assay [6].

Take `CON1c2ccccc2[C@@]2(CN=C(SC)S2)[C@H]1Nc1ccc(C)c(C)c1` (relative stereo): the IC50 stood at 47.1 µM in assay [1]; 58 µM in assay [2]; 100 µM in assay [3]; 23.8 µM in assay [4]; 45.5 µM in assay [5]; 42.6 µM in assay [6].

For `CON1c2ccccc2[C@@]2(CN=C(SC)S2)[C@@H]1Nc1ccc(C)c(C)c1` (relative stereo), the IC50 in assay [1] amounted to 10 µM; in assay [2], 100 µM; in assay [3], 100 µM; in assay [4] it was 54.9 µM; in assay [5] it was 100 µM; in assay [6] it was 100 µM.

For `CON1c2ccccc2[C@@]2(CN=C(SC)S2)[C@H]1Nc1ccc(Cl)cc1` (relative stereo), the 50% inhibitory concentration (IC50) in assay [1] was determined as 100 µM; in assay [2] it was 28.5 µM; in assay [3] it was 20.7 µM; in assay [4], 22.3 µM; in assay [5], 100 µM; in assay [6], 22.3 µM.

`CON1c2ccccc2[C@@]2(CN=C(SC)S2)[C@H]1Nc1ccc(Br)cc1` (relative stereo): the IC50 in assay [1] was found to be 33.4 µM; in assay [2] it was 34.1 µM; in assay [3], 100 µM; in assay [4], 81.5 µM; in assay [5], 28.7 µM; in assay [6], 35.1 µM.

In the case of `COc1ccc(N[C@@H]2N(OC)c3ccccc3[C@@]23CN=C(SC)S3)cc1` (relative stereo), the IC50 in assay [1] stood at 34.8 µM; in assay [2], 100 µM; in assay [3], 100 µM; in assay [4], 81.5 µM; in assay [5], 10 µM; in assay [6], 73.9 µM.

For the molecule `CON1c2ccccc2[C@@]2(CN=C(SC)S2)[C@H]1Nc1ccc(C(F)(F)F)cc1` (relative stereo), the IC50 in assay [1] was 28.4 µM; in assay [2] it was 66.8 µM; in assay [3], 31.1 µM; in assay [4] it was 34.9 µM; in assay [5], 54 µM; in assay [6] it was 46.6 µM. The outcome in assay [7] was Active.

For the molecule `CON1c2ccccc2[C@@]2(CN=C(SC)S2)[C@@H]1Nc1ccc(C)cc1` (relative stereo), the IC50 in assay [1] worked out at 6.6 µM; in assay [2], 100 µM; in assay [3], 78.7 µM; in assay [4], 100 µM; in assay [5], 64.7 µM; in assay [6] it was 100 µM.

`CON1c2ccccc2[C@@]2(CN=C(SC)S2)[C@@H]1Nc1ccc(Br)cc1` (single isomer, unassigned): the IC50 in assay [1] worked out at 29.3 µM; in assay [2], 100 µM; in assay [3], 100 µM; in assay [4], 55.7 µM; in assay [5], 54.8 µM; in assay [6], 100 µM. In addition, the “diameter of the inhibition zone (DIZ)” value in assay [8] was 7 mm.

Consider `COc1cccc2c1C(=O)c1c(O)c3c(c(O)c1C2=O)C[C@@](O)(C(=O)CO)C[C@@H]3O[C@H]1C[C@H](N)[C@H](O)[C@H](C)O1` [DOXORUBICIN], for which the IC50 is 0.078 µM in assay [1], 0.5 µM in assay [2], 0.2 µM in assay [3] and 0.09 µM in assay [5].

Regarding `COc1cc([C@@H]2c3cc4c(cc3[C@@H](O[C@@H]3O[C@@H]5CO[C@@H](C)O[C@H]5[C@H](O)[C@H]3O)[C@H]3COC(=O)[C@H]23)OCO4)cc(OC)c1O` [ETOPOSIDE], the IC50 stood at 1.2 µM in assay [1]; 10.9 µM in assay [2]; 21.2 µM in assay [3]; 3.9 µM in assay [4]; 1.1 µM in assay [5]; 14.3 µM in assay [6].
